The source made the active and inactive calls. No cut-off for these calls is given here.
Assays:
K562 [1] = assay: Induction of apoptosis in human K562 cells assessed as live cells at 10 uM after 3 days by Annexin-V staining-based assay (reference value: 87.33%); assay type: functional
Trichophyton tonsurans [2] = assay: Antifungal activity against Trichophyton tonsurans Malmsten CBS 483.76 assessed as growth inhibition at 100 ug/ml measured on day 7 by sabouraud dextrose agar diffusion method relative to control; assay type: functional; settings: Malmsten CBS 483.76, 168 h, read-out: GI
Summary of the method: (§1)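 Dermatophyte strains kept on Sabouraud dextrose agar slants. Mycelium disks (10 mm) from a stationary-phase culture grown at 26 ± 1 °C on cellophane over SDA to log phase, then moved onto SDA containing compound added from DMSO stock at 45 °C (final DMSO 0.1%; DMSO-only controls). Colony diameter measured daily for 7 days. % inhibition = (dex − dex')/dex × 100. Three replicates per concentration; mean of three independent experiments.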

K562 [3] = assay: Antiproliferative activity against human K562 cells assessed as cell number after 3 days by Coulter counter; settings: K562, 72 h
[4] = tested on: Trichophyton mentagrophytes; assay: Antifungal activity against Trichophyton mentagrophytes (Robin) Blanchard CBS 160.66 assessed as growth inhibition at 20 ug/ml measured on day 7 by sabouraud dextrose agar diffusion method relative to control; assay type: functional; settings: (Robin) Blanchard CBS 160.66, 168 h, read-out: GI; summary of the method: as §1
[5] = Antifungal activity against Microsporum canis Bodin CBS 4727 assessed as growth inhibition at 100 ug/ml measured on day 7 by sabouraud dextrose agar diffusion method relative to control; assay type: functional; summary of the method: as §1
[6] = target: Nuclear factor NF-kappa-B complex (Homo sapiens) (UniProt Q00653+P19838+Q04206); assay: Inhibition of NF-kappaB (unknown origin)/32P-labeled oligonucleotide interaction at 0.1 to 10 mM after 20 mins by electrophoretic mobility shift assay; assay type: protein-complex assay
Summary of the method: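 Probe was a double-stranded 32P-labelled oligonucleotide (0.25 ng) in buffer of 10% glycerol, 0.05% NP-40, 10 mM Tris-HCl pH 7.5, 50 mM NaCl, 0.5 mM DTT and 10 mM MgCl2. Compound and probe were bound for 20 min at room temperature, then recombinant NF-kappaB p50 was added for a further 20 min. Samples were run on 6% polyacrylamide in 0.25× TBE at 200 V.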

Trichophyton rubrum [7] = assay: Antifungal activity against Trichophyton rubrum (Castellani) Sabouraud IHME 4321 assessed as growth inhibition at 20 ug/ml measured on day 7 by sabouraud dextrose agar diffusion method relative to control; assay type: functional; settings: (Castellani) Sabouraud IHME 4321, 168 h, read-out: GI; summary of the method: as §1
K562 [8] = assay: Induction of apoptosis in human K562 cells assessed as dead cells at 10 uM after 3 days by Annexin-V staining-based assay (reference value: 1.29%); assay type: functional
[9] = tested on: Trichophyton mentagrophytes; assay: Antifungal activity against Trichophyton mentagrophytes (Robin) Blanchard CBS 160.66 assessed as growth inhibition at 100 ug/ml measured on day 7 by sabouraud dextrose agar diffusion method relative to control; assay type: functional; settings: (Robin) Blanchard CBS 160.66, 168 h, read-out: GI; summary of the method: as §1
Nannizzia gypsea [10] = assay: Antifungal activity against Nannizzia gypsea (Bodin) Guiart et Grigoraki CBS 286.63 assessed as growth inhibition at 20 ug/ml measured on day 7 by sabouraud dextrose agar diffusion method relative to control; assay type: functional; settings: (Bodin) Guiart et Grigoraki CBS 286.63, 168 h, read-out: GI; summary of the method: as §1
[11] = Antifungal activity against Microsporum canis Bodin CBS 4727 assessed as growth inhibition at 20 ug/ml measured on day 7 by sabouraud dextrose agar diffusion method relative to control; assay type: functional; summary of the method: as §1
K562 [12] = assay: Induction of apoptosis in human K562 cells assessed as dead cells at 5 uM after 3 days by Annexin-V staining-based assay (reference value: 1.29%); assay type: functional
Trichophyton violaceum [13] = assay: Antifungal activity against Trichophyton violaceum Malmsten CBS 459.61 assessed as growth inhibition at 100 ug/ml measured on day 7 by sabouraud dextrose agar diffusion method relative to control; assay type: functional; settings: Malmsten CBS 459.61, 168 h, read-out: GI; summary of the method: as §1
[14] = Antioxidant activity assessed as inhibition of AAPH-induced peroxyl radical generation by oxygen radical absorbance capacity assay relative to trolox; assay type: physicochemical
Summary of the method: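 Run at 37 °C and pH 7.4 with fluorescein (85 nM) as the probe and AAPH as the peroxyl radical source. Compounds were dissolved fresh in PBS. Fluorescence read at ex 485/em 538 nm every 5 min for up to 30 min after AAPH addition. Net area under the decay curve (blank minus sample) was calibrated against Trolox at 10–50 μM and given as Trolox equivalents.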

Trichophyton rubrum [15] = assay: Antifungal activity against Trichophyton rubrum (Castellani) Sabouraud IHME 4321 assessed as growth inhibition at 100 ug/ml measured on day 7 by sabouraud dextrose agar diffusion method relative to control; assay type: functional; settings: (Castellani) Sabouraud IHME 4321, 168 h, read-out: GI; summary of the method: as §1
[16] = Octanol-water partition coefficient, log P of the compound at 5 mg/20 ml after 30 mins by spectrophotometric analysis; assay type: physicochemical
Summary of the method: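 Octanol and water (pH 6), 20 mL each, stirred 30 min at 25 °C, then centrifuged 10 min at 4,000 rpm. Compound concentration in each phase measured spectrophotometrically at 360 nm. LogP = log of the octanol/water concentration ratio.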

K562 [17] = assay: Induction of apoptosis in human K562 cells assessed as live cells at 5 uM after 3 days by Annexin-V staining-based assay (reference value: 87.33%); assay type: functional
Nannizzia gypsea [18] = assay: Antifungal activity against Microsporum gypseum (Bodin) Guiart and Grigorakis IHME 3999 assessed as growth inhibition at 100 ug/ml measured on day 7 by sabouraud dextrose agar diffusion method relative to control; assay type: functional; settings: (Bodin) Guiart and Grigorakis IHME 3999, 168 h, read-out: GI; summary of the method: as §1
Paraphyton cookei [19] = assay: Antifungal activity against Nannizzia cajetani Ajello CBS 495.70 assessed as growth inhibition at 20 ug/ml measured on day 7 by sabouraud dextrose agar diffusion method relative to control; assay type: functional; settings: Ajello CBS 495.70, 168 h, read-out: GI; summary of the method: as §1
K562 [20] = assay: Induction of apoptosis in human K562 cells assessed as apoptotic cells at 10 uM after 3 days by Annexin-V staining-based assay (reference value: 11.37%); assay type: functional
K562 [21] = assay: Induction of apoptosis in human K562 cells assessed as late apoptotic cells at 10 uM after 3 days by Annexin-V staining-based assay (reference value: 5.96%); assay type: functional
Trichophyton violaceum [22] = assay: Antifungal activity against Trichophyton violaceum Malmsten CBS 459.61 assessed as growth inhibition at 20 ug/ml measured on day 7 by sabouraud dextrose agar diffusion method relative to control; assay type: functional; settings: Malmsten CBS 459.61, 168 h, read-out: GI; summary of the method: as §1
[23] = Antioxidant activity assessed as superoxide anion radical scavenging by photochemiluminescence method relative to trolox using formulation containing O/W; assay type: physicochemical
K562 [24] = assay: Induction of apoptosis in human K562 cells assessed as late apoptotic cells at 5 uM after 3 days by Annexin-V staining-based assay (reference value: 5.96%); assay type: functional
Paraphyton cookei [25] = assay: Antifungal activity against Nannizzia cajetani Ajello CBS 495.70 assessed as growth inhibition at 100 ug/ml measured on day 7 by sabouraud dextrose agar diffusion method relative to control; assay type: functional; settings: Ajello CBS 495.70, 168 h, read-out: GI; summary of the method: as §1
[26] = Antioxidant activity assessed as superoxide anion radical scavenging by photochemiluminescence method relative to trolox; assay type: physicochemical
Summary of the method: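 Superoxide was generated photochemically from luminol under UV light (351 nm). Lag time (water-soluble, ACW) or integrated light emission over 180 s (lipid-soluble, ACL) was compared with a Trolox standard curve. Samples were centrifuged 5 min at 16000 g and diluted 1:40 in water (ACW) or methanol (ACL). Triplicate determinations.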

Trichophyton tonsurans [27] = assay: Antifungal activity against Trichophyton tonsurans Malmsten CBS 483.76 assessed as growth inhibition at 20 ug/ml measured on day 7 by sabouraud dextrose agar diffusion method relative to control; assay type: functional; settings: Malmsten CBS 483.76, 168 h, read-out: GI; summary of the method: as §1
Nannizzia gypsea [28] = assay: Antifungal activity against Microsporum gypseum (Bodin) Guiart and Grigorakis IHME 3999 assessed as growth inhibition at 20 ug/ml measured on day 7 by sabouraud dextrose agar diffusion method relative to control; assay type: functional; settings: (Bodin) Guiart and Grigorakis IHME 3999, 168 h, read-out: GI; summary of the method: as §1
K562 [29] = assay: Induction of apoptosis in human K562 cells assessed as early apoptotic cells at 10 uM after 3 days by Annexin-V staining-based assay (reference value: 5.41%); assay type: functional
Nannizzia gypsea [30] = assay: Antifungal activity against Nannizzia gypsea (Bodin) Guiart et Grigoraki CBS 286.63 assessed as growth inhibition at 100 ug/ml measured on day 7 by sabouraud dextrose agar diffusion method relative to control; assay type: functional; settings: (Bodin) Guiart et Grigoraki CBS 286.63, 168 h, read-out: GI; summary of the method: as §1
Epidermophyton floccosum [31] = assay: Antifungal activity against Epidermophyton floccosum (Hartz) Langeron and Milochevitch CBS 358.93 assessed as growth inhibition at 20 ug/ml measured on day 7 by sabouraud dextrose agar diffusion method relative to control; assay type: functional; summary of the method: as §1
K562 [32] = assay: Induction of apoptosis in human K562 cells assessed as apoptotic cells at 5 uM after 3 days by Annexin-V staining-based assay (reference value: 11.37%); assay type: functional
K562 [33] = assay: Induction of apoptosis in human K562 cells assessed as early apoptotic cells at 5 uM after 3 days by Annexin-V staining-based assay (reference value: 5.41%); assay type: functional
Epidermophyton floccosum [34] = assay: Antifungal activity against Epidermophyton floccosum (Hartz) Langeron and Milochevitch CBS 358.93 assessed as growth inhibition at 100 ug/ml measured on day 7 by sabouraud dextrose agar diffusion method relative to control; assay type: functional; summary of the method: as §1

Sequence of Nuclear factor NF-kappa-B complex (Homo sapiens) (P19838 whole entry, looked up): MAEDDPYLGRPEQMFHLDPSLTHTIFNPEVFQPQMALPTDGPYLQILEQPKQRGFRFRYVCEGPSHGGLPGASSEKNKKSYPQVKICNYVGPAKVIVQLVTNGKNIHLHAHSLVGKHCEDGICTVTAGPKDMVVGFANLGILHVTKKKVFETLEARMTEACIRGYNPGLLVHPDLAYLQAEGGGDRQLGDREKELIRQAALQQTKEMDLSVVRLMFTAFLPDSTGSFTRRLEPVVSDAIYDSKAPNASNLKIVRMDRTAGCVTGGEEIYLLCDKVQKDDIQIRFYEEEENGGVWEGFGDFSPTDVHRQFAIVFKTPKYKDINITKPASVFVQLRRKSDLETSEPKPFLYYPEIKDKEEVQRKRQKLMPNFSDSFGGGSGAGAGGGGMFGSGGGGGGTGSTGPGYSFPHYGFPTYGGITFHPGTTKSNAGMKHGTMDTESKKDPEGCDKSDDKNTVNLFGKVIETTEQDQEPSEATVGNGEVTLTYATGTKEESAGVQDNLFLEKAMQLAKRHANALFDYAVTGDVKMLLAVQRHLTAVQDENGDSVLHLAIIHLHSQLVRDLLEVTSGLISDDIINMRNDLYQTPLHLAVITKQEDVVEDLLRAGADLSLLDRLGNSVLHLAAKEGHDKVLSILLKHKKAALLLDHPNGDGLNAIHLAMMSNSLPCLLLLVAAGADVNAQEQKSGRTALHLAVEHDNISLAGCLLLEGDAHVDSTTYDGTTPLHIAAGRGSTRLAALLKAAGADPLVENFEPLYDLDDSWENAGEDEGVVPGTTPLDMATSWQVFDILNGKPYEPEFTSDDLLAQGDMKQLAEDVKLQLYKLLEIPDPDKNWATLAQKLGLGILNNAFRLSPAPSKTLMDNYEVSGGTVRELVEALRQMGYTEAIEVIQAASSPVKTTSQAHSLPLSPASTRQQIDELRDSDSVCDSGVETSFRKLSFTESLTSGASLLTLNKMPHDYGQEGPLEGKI
Sequence of Nuclear factor NF-kappa-B complex (Homo sapiens) (Q00653 whole entry, looked up): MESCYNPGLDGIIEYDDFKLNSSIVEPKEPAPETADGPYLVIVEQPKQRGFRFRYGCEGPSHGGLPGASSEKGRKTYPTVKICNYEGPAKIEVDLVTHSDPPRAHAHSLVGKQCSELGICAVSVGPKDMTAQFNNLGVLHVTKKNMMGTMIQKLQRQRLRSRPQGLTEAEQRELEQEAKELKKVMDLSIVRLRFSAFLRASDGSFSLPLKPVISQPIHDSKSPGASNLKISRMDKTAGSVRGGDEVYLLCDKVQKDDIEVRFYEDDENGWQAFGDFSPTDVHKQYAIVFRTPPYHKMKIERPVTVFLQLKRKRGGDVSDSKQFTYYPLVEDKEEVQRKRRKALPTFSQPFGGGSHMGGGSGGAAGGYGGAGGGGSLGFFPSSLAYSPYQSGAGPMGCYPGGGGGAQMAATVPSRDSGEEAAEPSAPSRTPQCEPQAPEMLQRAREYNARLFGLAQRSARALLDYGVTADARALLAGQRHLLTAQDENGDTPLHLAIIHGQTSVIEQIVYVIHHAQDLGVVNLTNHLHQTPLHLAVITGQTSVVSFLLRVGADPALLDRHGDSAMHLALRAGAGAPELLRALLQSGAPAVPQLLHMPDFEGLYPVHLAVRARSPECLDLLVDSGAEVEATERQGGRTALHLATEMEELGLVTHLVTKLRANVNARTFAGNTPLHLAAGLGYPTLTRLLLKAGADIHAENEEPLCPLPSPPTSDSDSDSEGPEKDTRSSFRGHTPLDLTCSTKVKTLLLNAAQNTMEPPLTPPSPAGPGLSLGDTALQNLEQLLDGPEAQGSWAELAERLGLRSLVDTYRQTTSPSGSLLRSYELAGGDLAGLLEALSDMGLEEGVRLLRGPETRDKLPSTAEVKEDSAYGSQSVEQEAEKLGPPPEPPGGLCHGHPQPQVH
Sequence of Nuclear factor NF-kappa-B complex (Homo sapiens) (Q04206 whole entry, looked up): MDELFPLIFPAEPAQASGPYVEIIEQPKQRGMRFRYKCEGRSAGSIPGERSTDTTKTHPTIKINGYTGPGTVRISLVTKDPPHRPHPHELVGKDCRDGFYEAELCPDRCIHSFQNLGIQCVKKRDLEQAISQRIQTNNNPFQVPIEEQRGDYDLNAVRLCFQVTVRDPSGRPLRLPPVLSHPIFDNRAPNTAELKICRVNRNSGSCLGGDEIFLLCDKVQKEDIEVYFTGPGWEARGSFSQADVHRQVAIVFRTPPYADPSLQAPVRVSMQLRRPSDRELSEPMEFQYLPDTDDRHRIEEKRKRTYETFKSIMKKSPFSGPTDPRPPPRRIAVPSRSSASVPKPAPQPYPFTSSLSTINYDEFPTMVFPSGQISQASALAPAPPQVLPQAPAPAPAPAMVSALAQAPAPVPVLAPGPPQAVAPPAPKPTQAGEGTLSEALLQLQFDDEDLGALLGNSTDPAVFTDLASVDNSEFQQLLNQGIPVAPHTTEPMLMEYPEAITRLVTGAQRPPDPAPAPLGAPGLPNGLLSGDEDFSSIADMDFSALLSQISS

Q: For `CCC(=O)O[C@@H]1[C@@H](OC(=O)CC)[C@H](C)O[C@@H](OC[C@H]2O[C@@H](Oc3c(-c4ccc(O)c(O)c4)oc4cc(O)cc(O)c4c3=O)[C@H](OC(=O)CC)[C@@H](OC(=O)CC)[C@@H]2OC(=O)CC)[C@@H]1OC(=O)CC`, which Activity (K562 [1]) is on record?
A: 71.2%

Q: And the inhibition of growth at 100 µg/mL (Trichophyton tonsurans [2])?
A: 17.8%

Q: What about the IC50 (K562 [3]) of the same molecule?
A: 7.17 µM

Q: What about the inhibition of growth at 20 µg/mL [4] of the same molecule?
A: 0%

Q: And the growth inhibition (GI) [5]?
A: 0%

Q: What about the inhibition [6] of the same molecule?
A: Active

Q: What about the inhibition of growth at 20 µg/mL (Trichophyton rubrum [7]) of the same molecule?
A: 3.5%

Q: And the Activity (K562 [8])?
A: 1.34%

Q: What about the inhibition of growth at 100 µg/mL [9] of the same molecule?
A: 5.7%

Q: What about the inhibition of growth at 20 µg/mL (Nannizzia gypsea [10]) of the same molecule?
A: 1.9%

Q: And the “growth inhibition (GI)” value [11]?
A: inactive

Q: And the Activity (K562 [12])?
A: 2.55%

Q: What about the inhibition of growth at 100 µg/mL (Trichophyton violaceum [13]) of the same molecule?
A: 15.8%

Q: What about the Activity [14] of the same molecule?
A: 728.61 µmol/g

Q: What about the inhibition of growth at 100 µg/mL (Trichophyton rubrum [15]) of the same molecule?
A: 4.3%

Q: And the logP at 0.5 h [16]?
A: 1.09

Q: And the Activity (K562 [17])?
A: 79.75%

Q: And the inhibition of growth at 100 µg/mL (Nannizzia gypsea [18])?
A: 9.9%

Q: And the inhibition of growth at 20 µg/mL (Paraphyton cookei [19])?
A: 0.6%

Q: What about the Activity (K562 [20]) of the same molecule?
A: 27.46%

Q: What about the Activity (K562 [21]) of the same molecule?
A: 15.82%

Q: What about the inhibition of growth at 20 µg/mL (Trichophyton violaceum [22]) of the same molecule?
A: 10.7%

Q: And the Activity [23]?
A: 3.81 µmol/g

Q: What about the Activity (K562 [24]) of the same molecule?
A: 5.35%

Q: What about the inhibition of growth at 100 µg/mL (Paraphyton cookei [25]) of the same molecule?
A: 3.5%

Q: What about the Activity [26] of the same molecule?
A: 1232.67 µmol/g

Q: And the inhibition of growth at 20 µg/mL (Trichophyton tonsurans [27])?
A: 5.4%

Q: What about the inhibition of growth at 20 µg/mL (Nannizzia gypsea [28]) of the same molecule?
A: 5.4%

Q: What about the Activity (K562 [29]) of the same molecule?
A: 11.64%

Q: What about the inhibition of growth at 100 µg/mL (Nannizzia gypsea [30]) of the same molecule?
A: 7.9%

Q: And the “growth inhibition (GI)” value (Epidermophyton floccosum [31])?
A: inactive

Q: And the Activity (K562 [32])?
A: 17.7%

Q: And the Activity (K562 [33])?
A: 12.35%

Q: And the “growth inhibition (GI)” value (Epidermophyton floccosum [34])?
A: inactive

Source: ChEMBL document CHEMBL3352456, “Design, synthesis and biological activity of a novel Rutin analogue with improved lipid soluble properties” (Bioorg Med Chem, 2015)
